The values that follow come from ChEMBL document CHEMBL4390698, “Targeted delivery of atorvastatin via asialoglycoprotein receptor (ASGPR)” (Bioorg Med Chem, 2019).

The source made the active and inactive calls. The calls are words filed in the database; no cut-off is given here.

Series [1] in a line: Drug metabolism assessed as esterase (unknown origin)-mediated atorvastatin release in pH 7.4 PBS buffer incubated for 3 to 24 hrs by mass spectrometry. In kind it is ADME. Conditions: human. An outline of the steps: (§1)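 Porcine liver esterase hydrolysis; DMSO stocks 3.5 mM. pH 7.40 route: stock diluted into PBS pH 7.40 containing 0.5 mg/mL esterase, 37 °C, sampled at 0 h, 3 h and 24 h. pH 4.50 route: PBS pH 4.50 at 37 °C for 24 h, pH raised to 7.40 with NaOH, PBS pH 7.40 containing 1.0 mg/mL esterase added, 37 °C one day. Reactions quenched with DCM; DCM layer analysed by mass spectrometry.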

Series [2] addresses T1, 3-hydroxy-3-methylglutaryl-coenzyme A reductase (Homo sapiens) (UniProt P04035).
T1 sequence (whole entry): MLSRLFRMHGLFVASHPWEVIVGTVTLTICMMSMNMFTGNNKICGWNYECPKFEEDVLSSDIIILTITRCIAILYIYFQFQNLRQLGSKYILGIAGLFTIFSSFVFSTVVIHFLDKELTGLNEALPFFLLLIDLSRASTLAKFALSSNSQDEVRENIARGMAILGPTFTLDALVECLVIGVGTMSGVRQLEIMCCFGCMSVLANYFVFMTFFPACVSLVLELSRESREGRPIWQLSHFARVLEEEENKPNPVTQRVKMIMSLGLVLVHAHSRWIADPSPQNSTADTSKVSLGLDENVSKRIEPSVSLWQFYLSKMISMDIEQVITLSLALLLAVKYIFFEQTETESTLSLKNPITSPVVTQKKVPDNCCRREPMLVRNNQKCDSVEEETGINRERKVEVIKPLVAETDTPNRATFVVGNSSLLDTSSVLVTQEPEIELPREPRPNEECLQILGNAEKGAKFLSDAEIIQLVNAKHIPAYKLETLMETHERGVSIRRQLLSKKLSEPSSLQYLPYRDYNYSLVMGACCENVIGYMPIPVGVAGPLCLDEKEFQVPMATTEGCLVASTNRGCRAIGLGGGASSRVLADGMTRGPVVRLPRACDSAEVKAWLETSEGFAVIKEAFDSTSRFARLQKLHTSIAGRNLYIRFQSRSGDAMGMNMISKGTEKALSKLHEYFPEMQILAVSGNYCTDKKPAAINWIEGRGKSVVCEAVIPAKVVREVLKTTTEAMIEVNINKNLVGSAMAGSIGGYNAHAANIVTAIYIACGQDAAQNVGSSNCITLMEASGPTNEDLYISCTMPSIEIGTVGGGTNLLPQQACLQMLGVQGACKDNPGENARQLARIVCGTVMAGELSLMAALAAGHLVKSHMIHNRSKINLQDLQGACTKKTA
Briefly: Inhibition of HMG CoA reductase (unknown origin) using hydrolyzed product of compound in presence of NADPH incubated for 24 hrs in pH 4.5 PBS followed by incubation in pH 7.4 for 24 hrs in presence of esterase.

Series [3] can be described thus: Drug uptake in human Hep3B cells assessed as ASGPR-mediated cellular uptake at 90 uM incubated for 3 hrs in presence of 90 mM GalNac by UV spectrum and mass spectroscopic method relative to atorvastatin. In kind it is ADME, cell-based. An outline of the steps:
(§2)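 Hep3B cells in EMEM/10% FBS, 37 °C, 5% CO2, seeded 1×10^4 cells/cm2. After 24 h, compound was added from 18 mM stocks to a final 90 μM, with or without 90 mM GalNac co-added, for 3 h. Cells were rinsed, trypsinised and pelleted, then extracted with methanol/DCM. Supernatant was read by UV and mass spectra, and amounts were taken from standard curves.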

Series [4] addresses T1, 3-hydroxy-3-methylglutaryl-coenzyme A reductase (Homo sapiens). Briefly: Inhibition of HMG CoA reductase in human Hep3G cells assessed as increase in LDL receptor expression at 25 uM incubated for 48 hrs by immunofluorescence method. In kind it is cell-based. To be noted: in the assay text read “Hep3B” for “Hep3G”. The procedure, abridged:
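Hep3B cells seeded 2×10^5 cells/cm2 and treated 24 h later at 25 μM final (from 10 mM stocks) for 48 h. Harvested cells were stained with anti-LDL receptor primary (1/100, 30 min RT), then goat anti-mouse IgG (1/2000, 30 min RT, dark), and analysed by flow cytometry. Triplicate; two-tailed t test.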

A short description of series [5]: Drug uptake in human Hep3B cells assessed as ASGPR-mediated cellular uptake at 90 uM incubated for 3 hrs by UV spectrum and mass spectroscopic method relative to atorvastatin. Type of series: ADME, cell-based. The procedure, abridged:
as §2

Series [6] has as its target T1, 3-hydroxy-3-methylglutaryl-coenzyme A reductase (Homo sapiens). The series can be described thus: Inhibition of HMG CoA reductase (unknown origin) in pH 4.5 PBS in presence of NADPH incubated for 10 mins. An outline of the steps:
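Commercial HMG-CoA reductase kit, run on conjugates first hydrolysed as in the esterase procedure (pH 7.40 esterase, or pH 4.50 then pH 7.40 esterase). Absorbance at 340 nm was read kinetically for 10 min. Activity was computed from ΔA340/min (sample minus blank) using NADPH ε 6.22 mM⁻¹cm⁻¹ ×2, 0.6 mg/mL enzyme, 12×10^-3 mL enzyme, 0.2 mL total volume and 0.55 cm path.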

Series [7] in a line: Drug metabolism assessed as esterase (unknown origin)-mediated atorvastatin release in pH 4.5 PBS buffer incubated for 3 to 24 hrs by mass spectrometry. Type of series: ADME. To be noted: human. The procedure, abridged:
as §1

Regarding `CC(=O)N[C@H]1[C@H](OCCn2cc(COC(=O)C[C@H](O)C[C@H](O)CCn3c(-c4ccc(F)cc4)c(-c4ccccc4)c(C(=O)Nc4ccccc4)c3C(C)C)nn2)O[C@H](CO)[C@H](O)[C@@H]1O`, the Drug metabolism entry in series [1] is “Metabolite_Detected”. The inhibition entry in series [2] and in series [6] was “inactive” each time. The Drug uptake entry in series [3] is “Not Active”. Besides, the inhibition entry in series [4] was “Active”. The “fold change (FC)” value in series [5] is reported as 1.4.

For the molecule `CC(=O)N[C@H]1[C@H](OCCn2cc(COC(=O)C[C@H]3C[C@@H](CCn4c(-c5ccc(F)cc5)c(-c5ccccc5)c(C(=O)Nc5ccccc5)c4C(C)C)OC(C)(C)O3)nn2)O[C@H](CO)[C@H](O)[C@@H]1O`, the figures for the Drug metabolism entry in series [1] and in series [7] were “Metabolite_Notdetected” and “Metabolite_Detected”, respectively. The inhibition entry in series [2] and in series [6] was “inactive” in each case. Further, the Drug uptake entry in series [3] is “Not Active”. For the same molecule, the inhibition result in series [4] was “Active”. Also, in series [5], the “fold change (FC)” value was 5.1.

With `CC(C)c1c(C(=O)Nc2ccccc2)c(-c2ccccc2)c(-c2ccc(F)cc2)n1CC[C@@H](O)C[C@@H](O)CC(=O)O`, the inhibition entry in series [4] and in series [6] was “Active” throughout.
